This note sets out measurements from ChEMBL document CHEMBL4251654, “Structure-based design of human immuno- and constitutive proteasomes inhibitors” (Eur J Med Chem, 2018).

In experiment [1] the target is T1, Proteasome Macropain subunit MB1 (Homo sapiens, UniProt P28074).
T1 sequence (P28074 whole entry): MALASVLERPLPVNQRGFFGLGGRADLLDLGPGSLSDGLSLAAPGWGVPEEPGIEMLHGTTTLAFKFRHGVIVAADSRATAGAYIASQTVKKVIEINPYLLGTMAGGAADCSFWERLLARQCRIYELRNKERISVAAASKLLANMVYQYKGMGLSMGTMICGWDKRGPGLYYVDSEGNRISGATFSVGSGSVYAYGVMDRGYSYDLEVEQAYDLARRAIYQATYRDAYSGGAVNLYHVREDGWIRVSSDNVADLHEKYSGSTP
As to the kind of experiment: Inhibition of human 20S constitutive proteasome beta-5 using Suc-LLVY-AMC as substrate incubated for 15 mins measured for 45 mins by fluorescence assay. The procedure, abridged: (§1)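 Human 20S cCP or iCP (0.3 nM) was exposed to compound (0.001-50 μM) for 15 min in pH 8 buffer of 20 mM Tris-HCl, 10% glycerol, 0.01% SDS, 2% DMSO. Suc-LLVY-AMC at 20 μM followed. Fluorescence (ex 360/em 460 nm) was read 45 min at 37 °C versus untreated enzyme.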

Experiment [2] addresses T2, Proteasome subunit beta type-8 (Homo sapiens, UniProt P28062).
T2 sequence (P28062 whole entry): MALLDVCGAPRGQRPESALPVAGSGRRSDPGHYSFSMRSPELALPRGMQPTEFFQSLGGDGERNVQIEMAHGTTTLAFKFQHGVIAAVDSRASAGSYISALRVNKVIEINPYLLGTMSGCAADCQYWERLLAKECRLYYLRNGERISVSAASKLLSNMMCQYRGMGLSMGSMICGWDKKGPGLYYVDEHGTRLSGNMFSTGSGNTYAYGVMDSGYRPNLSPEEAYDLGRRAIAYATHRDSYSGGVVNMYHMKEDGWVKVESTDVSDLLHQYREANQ
The experiment is described as follows: Inhibition of human 20S immunoproteasome beta-5 using Suc-LLVY-AMC as substrate incubated for 15 mins measured for 45 mins by fluorescence assay. In a few lines: as §1

Experiment [3] addresses T3, Proteasome Macropain subunit MB1 (Homo sapiens) (UniProt P28074).
T3 sequence (whole entry): T1 sequence (P28074 whole entry)
The experiment is described as follows: Inhibition of human 20S constitutive proteasome beta-5 at 50 uM using Suc-LLVY-AMC as substrate incubated for 15 mins measured for 45 mins by fluorescence assay relative to control. In a few lines:
as §1

The target of experiment [4] is T4, Proteasome subunit beta type-8 (Homo sapiens) (UniProt P28062).
T4 sequence (whole entry): T2 sequence (P28062 whole entry)
As to the kind of experiment: Inhibition of human 20S immunoproteasome beta-5 at 50 uM using Suc-LLVY-AMC as substrate incubated for 15 mins measured for 45 mins by fluorescence assay relative to control. The procedure, abridged:
as §1

The target in experiment [5] is T5, Proteasome subunit beta type-9 (Homo sapiens, UniProt P28065).
T5 sequence (P28065 whole entry): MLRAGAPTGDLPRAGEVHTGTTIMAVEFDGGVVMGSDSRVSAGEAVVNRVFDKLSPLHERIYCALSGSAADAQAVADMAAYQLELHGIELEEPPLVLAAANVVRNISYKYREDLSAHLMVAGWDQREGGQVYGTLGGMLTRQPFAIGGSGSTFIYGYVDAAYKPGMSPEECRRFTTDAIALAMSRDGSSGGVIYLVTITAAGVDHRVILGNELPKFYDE
As to the kind of experiment: Inhibition of human 20S immunoproteasome beta-1 using Ac-PAL-AMC as substrate incubated for 15 mins measured for 45 mins by fluorescence assay. In a few lines:
(§2)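 Human 20S immunoproteasome (0.3 nM) was given 15 min with compound (0.001-50 μM) in pH 8 buffer of 20 mM Tris-HCl, 10% glycerol, 0.01% SDS, 2% DMSO. Ac-PAL-AMC at 50 μM was the substrate. Fluorescence (ex 360/em 460 nm) was followed 45 min at 37 °C relative to control.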

Experiment [6] deals with T6, Proteasome component C5 (Homo sapiens) (UniProt P20618).
T6 sequence (whole entry): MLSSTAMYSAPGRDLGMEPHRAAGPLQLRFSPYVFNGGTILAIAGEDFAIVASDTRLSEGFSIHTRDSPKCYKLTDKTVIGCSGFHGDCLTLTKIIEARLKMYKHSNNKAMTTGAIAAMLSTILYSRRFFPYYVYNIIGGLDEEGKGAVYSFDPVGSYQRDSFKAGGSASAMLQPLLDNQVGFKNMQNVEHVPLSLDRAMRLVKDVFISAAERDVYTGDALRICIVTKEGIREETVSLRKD
As to the kind of experiment: Inhibition of human 20S constitutive proteasome beta-1 at 50 uM using Z-LLE-betaNA as substrate incubated for 15 mins measured for 45 mins by fluorescence assay relative to control. The procedure, abridged: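 Human 20S constitutive proteasome, 0.3 nM, was preincubated 15 min with compound (0.001-50 μM) in pH 8 Tris-HCl 20 mM, 10% glycerol, 0.01% SDS, 2% DMSO. Z-LLE-βNA at 50 μM was added. βNA fluorescence (ex 340/em 404 nm) was monitored 45 min at 37 °C against an untreated control.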

Experiment [7] has as its target T7, Proteasome subunit beta type-9 (Homo sapiens) (UniProt P28065).
T7 sequence (whole entry): T5 sequence (P28065 whole entry)
As to the kind of experiment: Inhibition of human 20S immunoproteasome beta-1 at 50 uM using Ac-PAL-AMC as substrate incubated for 15 mins measured for 45 mins by fluorescence assay relative to control. In a few lines: as §2

Experiment [8] concerns the target Proteasome Macropain subunit (Homo sapiens) (UniProt P49721). As to the kind of experiment: Inhibition of human 20S constitutive proteasome beta-2 at 50 uM using BocLRR-AMC as substrate incubated for 15 mins measured for 45 mins by fluorescence assay relative to control. In a few lines: (§3)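 Purified human 20S proteasome (cCP or iCP), 0.3 nM, preincubated 15 min with compound (0.001-50 μM) in pH 8 buffer of 20 mM Tris-HCl, 10% glycerol, 0.005% Triton X-100, 2% DMSO. Then Boc-LRR-AMC at 50 μM was added. AMC fluorescence (ex 360/em 460 nm) was followed 45 min at 37 °C. Activity is relative to an untreated control.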

For experiment [9], the target named is T8, Proteasome subunit beta type-10 (Homo sapiens) (UniProt P40306).
T8 sequence (whole entry): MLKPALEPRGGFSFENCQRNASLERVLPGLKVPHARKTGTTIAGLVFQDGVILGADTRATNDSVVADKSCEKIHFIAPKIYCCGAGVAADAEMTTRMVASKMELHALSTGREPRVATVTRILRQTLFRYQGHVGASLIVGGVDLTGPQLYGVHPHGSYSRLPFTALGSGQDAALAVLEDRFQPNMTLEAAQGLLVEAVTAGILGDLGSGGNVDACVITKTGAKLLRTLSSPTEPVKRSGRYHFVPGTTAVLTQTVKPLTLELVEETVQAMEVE
As to the kind of experiment: Activation of human 20S immunoproteasome beta-2 at 50 uM using BocLRR-AMC as substrate incubated for 15 mins measured for 45 mins by fluorescence assay relative to control. In a few lines: as §3

Experiment [10] concerns the target T9, Proteasome subunit beta type-10 (Homo sapiens, UniProt P40306).
T9 sequence (P40306 whole entry): T8 sequence (whole entry)
The experiment is described as follows: Inhibition of human 20S immunoproteasome beta-2 using BocLRR-AMC as substrate incubated for 15 mins measured for 45 mins by fluorescence assay.

Experiment [11] concerns the target T8, Proteasome subunit beta type-10 (Homo sapiens). The experiment is described as follows: Inhibition of human 20S immunoproteasome beta-2 at 50 uM using BocLRR-AMC as substrate incubated for 15 mins measured for 45 mins by fluorescence assay relative to control.
Experiment [12] deals with 20S immunoproteasome β5i (Homo sapiens). The experiment is described as follows: Inhibition of human 20S immunoproteasome beta-5.
Experiment [13] deals with 20S proteasome β5 (Homo sapiens). As to the kind of experiment: Inhibition of human 20S constitutive proteasome beta-5.
The subject of experiment [14] is 20S immunoproteasome β5i (Homo sapiens). As to the kind of experiment: Inhibition of human 20S immunoproteasome beta-5 at 50 uM.
Experiment [15] relates to 20S proteasome β5 (Homo sapiens). As to the kind of experiment: Inhibition of human 20S constitutive proteasome beta-5 at 50 uM.

SMILES strings stand for the structures. Active and inactive are the calls of the source. The calls are words filed in the database; no cut-off is given here.

Proteasome Macropain subunit (Homo sapiens), sequence (P49721 whole entry): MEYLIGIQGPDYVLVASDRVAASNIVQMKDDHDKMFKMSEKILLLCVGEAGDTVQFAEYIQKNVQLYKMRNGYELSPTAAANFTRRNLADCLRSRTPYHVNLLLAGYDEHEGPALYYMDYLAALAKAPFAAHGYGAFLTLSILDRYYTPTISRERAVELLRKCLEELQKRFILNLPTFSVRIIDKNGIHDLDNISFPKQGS

Turning to `CC(C)(C)OC(=O)NCCCC[C@H](NC(=O)[C@H](Cc1ccc(OCc2ccccc2)cc1)NC(=O)OC(C)(C)C)C(=O)N[C@@H](C[C@]1(O)C(=O)Nc2ccccc21)C(=O)NCc1ccccc1`, the IC50 in experiment [1] was 22 µM; in experiment [2], 25.1 µM; in experiment [5], 59 µM. Moreover, the inhibition is over 85% in [3], over 85% in experiment [4], 15% in experiment [6] and over 85% in experiment [7]. Further, the inhibition result in experiment [8] is “inactive”. This compound showed a fold change (FC) in [9] of 1.3.

Turning to `C[C@H](NC(=O)[C@H](Cc1ccc(OCc2ccccc2)cc1)NC(=O)OC(C)(C)C)C(=O)N[C@@H](C[C@]1(O)C(=O)Nc2ccccc21)C(=O)NCc1ccc(-c2ccccc2)cc1`, the results for the IC50 in experiment [1], in experiment [2] and in [5] were 28.7 µM, 19.7 µM and 13 µM, respectively. Besides, the inhibition in experiment [3], in [4], in [6] and in [7] was over 85% in each case. Besides, the inhibition entry in [8] was “inactive”. In experiment [9], this compound displayed a fold change (FC) of 1.5.

As for `C[C@H](NC(=O)[C@@H](N)Cc1ccc(OCc2ccccc2)cc1)C(=O)N[C@@H](C[C@]1(O)C(=O)Nc2ccccc21)C(=O)NCc1ccccc1`, the IC50 in experiment [5] worked out at 21.5 µM; in experiment [10], 27.2 µM; in experiment [12], 13 µM; in [13], 10.7 µM. Further, the inhibition in [6], in experiment [7], in experiment [8] and in experiment [11] was over 85% throughout.

Take `C[C@H](NC(=O)[C@H](Cc1ccc(O)cc1)NC(=O)OC(C)(C)C)C(=O)N[C@@H](C[C@]1(O)C(=O)Nc2ccccc21)C(=O)NCc1ccccc1`: the inhibition result in experiment [6] is “inactive”. The inhibition is 12% in experiment [7], 19% in experiment [8] and 10% in experiment [11]. Also, the IC50 in [12] was determined as 34 µM; in experiment [13], 32 µM.

Regarding `CNC(=O)[C@H](C[C@@]1(O)C(=O)Nc2ccccc21)NC(=O)[C@H](C)NC(=O)[C@H](Cc1ccc(OCc2ccccc2)cc1)NC(=O)OC(C)(C)C`, the inhibition result in experiment [6] and in [15] was “inactive” throughout. For the same compound, the inhibition in experiment [7] was 10%; in experiment [8], 13%; in experiment [11] it was 19%; in experiment [14] it was 8%.

As to `C[C@H](NC(=O)[C@H](Cc1ccc(OCc2ccccc2)cc1)NC(=O)OC(C)(C)C)C(=O)N[C@@H](C[C@@]1(O)C(=O)Nc2ccccc21)C(=O)NCc1ccccc1`, the IC50 in [5] turned out to be 10.6 µM; in experiment [10], 34 µM; in experiment [12], 7.3 µM; in [13] it was 7 µM. Also, the inhibition in experiment [6], in experiment [7] and in experiment [11] was over 85% each time. The inhibition entry in [8] is “inactive”.

Turning to `CC(C)c1ccc(CNC(=O)[C@H](C[C@]2(O)C(=O)Nc3ccccc32)NC(=O)[C@H](C)NC(=O)[C@H](Cc2ccc(OCc3ccccc3)cc2)NC(=O)OC(C)(C)C)cc1`, the half-maximal inhibitory concentration (IC50) in experiment [1] stood at 10 µM; in [2], 17.1 µM. Besides, the inhibition was over 85% in [3], over 85% in experiment [4], 37% in experiment [6] and over 85% in experiment [7]. Moreover, the inhibition result in experiment [8] was “inactive”. Moreover, the fold change (FC) in [9] amounted to 1.3.

In the case of `CNC(=O)[C@H](C[C@]1(O)C(=O)Nc2ccccc21)NC(=O)[C@H](C)NC(=O)[C@H](Cc1ccc(OCc2ccccc2)cc1)NC(=O)OC(C)(C)C`, the inhibition in experiment [6] is 20%; in experiment [7] it was 13%; in [8] it was 36%; in experiment [11] it was over 85%; in experiment [14], 24%. Moreover, the IC50 in [10] came out at 79 µM.
